High-throughput results from PubChem BioAssay.
Rows were chosen to be rich in hits. Some 2.5% of all compounds tested hit in one or more screens of this group.
MC4R barr agon – human MC4R agonism via beta-arrestin | U2OS MC4R beta-arrestin complementation, luminescence; percent of melanotan II response, DMSO zero | activation, % at 8.9 µM | 360,000 tested, 0.98% active | P32245;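 active means activation above a per-plate cutoff, the mean activation of sample wells on that plate plus 3 SD, cut at about 8% in these data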
Target sequence (P32245 whole entry, looked up): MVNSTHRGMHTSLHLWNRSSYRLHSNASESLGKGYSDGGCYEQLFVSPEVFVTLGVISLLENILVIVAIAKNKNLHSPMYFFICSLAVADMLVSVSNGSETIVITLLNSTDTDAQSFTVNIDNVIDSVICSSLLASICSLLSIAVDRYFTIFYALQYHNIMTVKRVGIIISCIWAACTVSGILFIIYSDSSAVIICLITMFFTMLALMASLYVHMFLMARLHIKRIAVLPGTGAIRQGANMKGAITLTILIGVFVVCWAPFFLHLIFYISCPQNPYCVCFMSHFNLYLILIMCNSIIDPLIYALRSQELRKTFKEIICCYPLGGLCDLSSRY
TbMetRS inhib – blocks T. brucei methionyl-tRNA synthetase activity; AID 624268; 360,000 tested, 0.4% active; purified T. brucei MetRS, ATP depletion, Kinase-Glo luminescence; inhibition, % at 11.9 µM;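 active means inhibition above a per-plate cutoff of the control wells' mean inhibition plus 3 SD, cut at about 5.5% in these data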;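 further: 0% = DMSO wells median and 100% = median of wells with control inhibitor compound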
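Material: parasite MetRS enzyme / Replication: singlicate, one well per compound / Signal: luminescence of leftover ATP / Schedule: 2 h aminoacylation at 25 °C after 15 min preincubation / Medium: HEPES-MgCl2-KCl buffer plus DTT, spermine, BSA, pyrophosphatase / Doses: 11.9 µM single point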
NALP1 yeast inh – blocks the NALP1 inflammasome reconstituted in yeast | S. cerevisiae NALP1/ASC/caspase-1 growth, X-gal OD620, 72 h | 280,000 tested, 0.61% active | inhibition, % at 10 µM; in the data active means inhibition mostly above about 24%, no sharp cut-off; inactive means mostly below about 32%
NLRP3 yeast inh – inhibitors of NALP3 inflammasome in yeast. inhibition, % at 10 µM. AID 2825. Yeast reconstituted NLRP3/ASC/caspase-1, beta-gal luminescence, 24 h. 330,000 tested, 0.39% active;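 active means inhibition of 50% or more; inactive means inhibition below 50%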;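 further: plate controls were induced DMSO wells for no effect and uninduced yeast grown without galactose for full effect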
MC4R antagonist – blocks human MC4R cAMP signaling; P32245; MC4R-expressing cells, MTII-stimulated cAMP, LANCE TR-FRET; inhibition, % at 6.5 µM; 360,000 tested, 0.48% active; AID 540295;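 active means inhibition above its plate's cutoff, the mean of tested wells on that plate plus 3 SD, cut at about 29% in these data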;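 further: 0% = Melanotan II alone and 100% = Melanotan II plus saturating MCL0020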
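Test system: U2OS cells stably expressing human melanocortin 4 receptor (MC4R); also added: Melanotan II challenge; compound: 6.5 µM single dose; timing: 30-min compound preincubation, 1-h Melanotan II challenge, 1-h detection, room temperature; signal: Eu-cAMP/anti-cAMP TR-FRET, emission 671 nm; repeats: one well per compound, no replicates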
A1 inh – inhibitors of the anti-apoptotic protein A1, read as caspase activation; MEF A1-2A-BIM cells, Caspase-Glo 3/7 luminescence, 3 h; percent of clofoctol response, vehicle zero; caspase activation, % (concentration not given with the values); 330,000 tested, 0.066% active;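 active means over half of replicate activation scores above 10%, or exactly half above 10 with the replicate mean above 10; inconclusive means replicate mean below 10 yet half the replicates above 10; inactive means over half of replicates below 10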
Tb MetRS conf – Trypanosoma brucei MetRS inhibition confirmed; shares compounds with TbMetRS inhib; T. brucei MetRS enzyme, luminescence (ATP depletion); inhibition, % at 11.9 µM; 1,400 tested, 93% active; AID 624412; in the data active means inhibition above about 7%
Jurkat tox – kills Jurkat cells in T. brucei MetRS counterscreen; shares compounds with TbMetRS inhib; Jurkat cells viability, ATP luminescence; inhibition, % at 8.3 µM; 1,400 tested, 12% active; AID 624413; in the data active means inhibition above about 15%;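 further: 0% = vehicle and 100% = reference inhibitor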
Tb MetRS inh FP – T. brucei MetRS inhibition, orthogonal assay; shares compounds with TbMetRS inhib; purified T. brucei MetRS, fluorescence polarization; inhibition, % at 11.9 µM; 1,400 tested, 44% active; AID 651607; in the data active means inhibition above about 17%;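 further: 0% = vehicle wells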
Active calls of the source: *; ? = inconclusive; nt = not tested or not shown.

SMILES	MC4R barr agon	TbMetRS inhib	NALP1 yeast inh	NLRP3 yeast inh	MC4R antagonist	A1 inh	Tb MetRS conf	Jurkat tox	Tb MetRS inh FP
COc1ccc2c(c1OC)C(=O)N1C2SC(C)(C)[C@H]1C(=O)NC1CC1 (stereo partly drawn)	0.5	-2.3	4.9	5.9	5.3	0.4	nt	nt	nt
CC/C(=N/O)C(=O)c1ccc(Br)cc1	1.1	6.2*	4.5	23.0	5.4	0.1	18.9*	-2.8	10.6
CC(=O)c1ccc(N2CCN(C(=O)CCCn3c(=O)[nH]c4ccc(Br)cc4c3=O)CC2)cc1	-1.8	84.4*	17.4	-2.8	0.8	-0.4	104.0*	3.7	87.1*
COc1ccc(N2CCN(C(=O)c3ccccc3Br)CC2)c([N+](=O)[O-])c1	-0.3	14.2*	6.2	38.9	4.1	1.5	30.1*	2.1	17.6*
CC1=CC(=O)C(C(C)C)=C/C1=N/OC(=O)c1cccc([N+](=O)[O-])c1	-2.5	0.0	33.9	-10.8	4.1	0.4	nt	nt	nt
Cn1cc(-c2cnc3c(NC=O)cc(-c4cccc(C(F)(F)F)c4)cn23)cn1	1.9	-0.3	nt	nt	-10.9	nt	nt	nt	nt
O=C(Nn1c(O)c(C=C2N=c3ccccc3=N2)sc1=S)c1ccc(Cl)cc1	-0.3	6.4*	12.6	10.7	3.8	0.6	21.0*	5.5	30.1*
CCN(CC)C(=O)C1=C(C)N(CCCOC)C(=O)C(CC(=O)NC2CCCC2)C1 (stereo not drawn)	-2.3	0.0	nt	nt	3.4	nt	nt	nt	nt
CCOC(=O)C1=C(COC(=O)Cc2ccccc2F)NC(=O)NC1C (stereo not drawn)	-1.6	-0.2	nt	13.6	-0.5	0.1	nt	nt	nt
O=C(C(=O)N1CCN(c2ccccc2)CC1)c1c[nH]c2ccccc12	-1.2	6.7*	-17.2	11.3	-3.9	-0.5	13.0*	4.3	3.0
O=C(Nc1ccc(O)c2c(=O)cc(-c3ccccc3Cl)oc12)c1cccc(Cl)c1	0.3	-0.4	16.5	8.8	-2.3	0.8	nt	nt	nt
CCO[C@@H]1OC(C(=O)NCc2nc3ccccc3[nH]2)=C[C@H](C(C)(C)C)[C@H]1CCCO	0.1	6.4*	nt	0.3	-20.2	0.8	32.9*	71.3*	13.2
Cn1c(N)c(C(=O)CSc2nnc(-c3ccccc3F)n2N)c(=O)n(C)c1=O	1.0	-1.2	nt	-20.1	-0.6	-0.1	nt	nt	nt
O=C1CC(c2ccc(F)cc2)CC2=C1C(c1ccc([N+](=O)[O-])o1)Nc1ccccc1N2 (stereo not drawn)	0.8	6.9*	6.9	21.0	12.0	0.3	1.3	2.8	1.0
Cc1ccc(NS(=O)(=O)c2c(C(=O)N3CCCCCC3)c(C)n(C)c2C)c(Cl)c1	-3.5	-0.1	11.7	-4.8	2.9	-0.4	nt	nt	nt
COc1cc(CNCc2ccccn2)ccc1OCc1ccc(Cl)cc1Cl	9.2*	9.9*	18.0	33.5	29.8*	0.4	17.4*	14.6	12.4
Cc1ccc(-c2cnc(C(O)c3ccc(Cl)c(Cl)c3)[nH]2)cc1 (stereo not drawn)	6.5	9.4*	nt	nt	0.4	nt	36.6*	-9.5	14.3
COc1ccc(-c2cc(C(=O)Nc3ccccc3SC)no2)cc1	0.4	0.3	2.6	16.7	0.5	-2.5	nt	nt	nt
Cc1[nH]c2ccccc2c1/C=N/Nc1nc(Nc2ccccc2)nc(N2CCOCC2)n1	1.7	-0.2	5.9	26.1	14.7	0.6	nt	nt	nt
CCN(C(=O)CSc1nnc(-c2c[nH]c3ccccc23)o1)C1CCS(=O)(=O)C1 (stereo not drawn)	-1.1	7.3*	14.0	16.3	8.0	0.7	13.3*	-4.4	11.5
CCOc1ccc(-n2c(SCC(=O)Nc3ccccc3CC)nc3n[nH]c(C)c3c2=N)cc1	nt	nt	16.9	5.8	nt	0.0	nt	nt	nt
O=C(CSc1nnc(Cc2ccc(Cl)cc2)o1)Nc1ccccc1	-0.7	7.5*	18.3	22.3	22.8	-0.8	13.7*	0.7	9.7
CSC[C@H]1CN(c2ccccc2)C(=O)[C@@H]1CC(=O)Nc1ccc(Br)cc1	3.4	20.9*	nt	nt	11.8	nt	36.2*	1.6	10.6
Nc1cc(=O)[nH]c(SCC(=O)Nc2ccc(N3CCOCC3)cc2)n1	-0.3	-0.2	nt	-4.4	8.8	0.0	nt	nt	nt
O=C(C1CC1)N1CCN(c2ccc(O)cc2)CC1	-1.5	0.3	29.0	1.1	-2.8	-0.4	nt	nt	nt
SMILES	MC4R barr agon	TbMetRS inhib	NALP1 yeast inh	NLRP3 yeast inh	MC4R antagonist	A1 inh	Tb MetRS conf	Jurkat tox	Tb MetRS inh FP
O=C(NCc1cc(Br)cc(Br)c1OC(=O)c1ccccc1[N+](=O)[O-])c1ccccc1	-1.6	23.2*	30.0	21.4	0.8	2.0	27.5*	14.2	19.6*
COc1cccc(CNc2ncnc3cc(Cl)ccc23)c1	1.4	12.1*	9.5	nt	3.4	nt	20.1*	14.0	5.5
CN(CC(=O)Nc1ccc(Cl)cc1)C(=O)CCc1ccccc1	0.8	19.7*	20.0	21.2	13.0	-0.7	39.2*	-4.7	17.8*
COc1cc(C)nc(NC(=O)NC(=O)c2ccc(C(F)(F)F)cc2)n1	-1.3	-0.4	13.3	12.8	-2.2	1.8	nt	nt	nt
COC(=O)C[C@@H]1C=C[C@@H](NC(=O)C2CCC2)[C@@H](CO)O1	nt	0.2	nt	nt	nt	nt	nt	nt	nt
CCC(=O)N(C)C[C@@H]1Oc2ncc(Br)cc2C(=O)N([C@H](C)CO)C[C@H]1C	0.7	1.8	nt	nt	16.0	nt	nt	nt	nt
COc1ccc(CNC(=O)CSc2nc3ccc(C)cc3[nH]2)cc1OC	-0.2	8.9*	18.0	18.8	-0.6	0.5	20.9*	3.4	6.8
O=c1[nH]c(CSc2nc3ccccc3s2)nc2ccccc12	-1.6	0.4	nt	9.1	0.9	-1.4	nt	nt	nt
COc1ccc2[nH]c3nc(SCC(=O)Nc4ccc5c(c4)OCO5)nnc3c2c1	-1.0	56.5*	-21.4	16.9	-5.4	-1.0	87.6*	9.9	73.3*
CCOc1ccc(NC(=O)COC(=O)CNC(=O)c2ccc(-c3ccccc3)cc2)cc1	-1.6	0.2	nt	4.5	9.7	-0.7	nt	nt	nt
CCOc1ccc(OCCC(=O)OCC(=O)Nc2cc(OCC)c(N3CCOCC3)cc2OCC)cc1	-1.6	-0.4	nt	19.3	9.0	1.1	nt	nt	nt
CCN1C(=O)C(CC(=O)Nc2ccc(OC)cc2)N(Cc2cccnc2)C1=S (stereo not drawn)	-1.9	0.4	10.8	5.1	-2.9	0.3	nt	nt	nt
CCCCN1C[C@H](CSC)[C@@H](CC(=O)Nc2ccc(Br)cc2)C1=O	0.3	36.6*	nt	nt	7.7	nt	54.2*	8.2	24.6*
N#Cc1ccc(Sc2nc3ccccc3[nH]2)cc1C#N	-1.4	16.9*	8.7	19.5	0.2	-0.3	28.9*	0.2	14.1
CN1CCN(C(=O)c2ccc(COc3ccc(Cl)cc3Cl)cc2)CC1	-1.3	9.9*	13.3	35.1	2.4	0.0	19.1*	7.9	1.7
